# The list is not random: actives were taken first. Their share in the collection is about 3.4%.
# TRPML3 ag = human TRPML3 channel agonists, primary screen, cell-based, HEK293 TRPML3-YFP, Fluo-8 calcium fluorescence, 3 µM | 100% = the carbachol control signal | activation, % at 3 µM | 220,000 compounds, 0.29% hits | AID 1448, 2008;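 active = activation above its plate's cutoff, the mean activation of the plate's test wells plus 3 SD, cut at about 12% in these data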;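 also: 0% = DMSO only wells and 100% = carbachol wells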
#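 Material: TRPML3-YFP stable HEK293 cells | Dosing: One concentration, 3 µM nominal, 0.3% DMSO | Timing: 125 s total fluorescence read per well | Technique: Fluo-8 calcium dye fluorescence, ex 470-495, em 515-575 nm | Measure: Percent activation from peak-to-basal fluorescence ratio, scaled between DMSO and carbachol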
# LANA-H2A inh = blockers of LANA interaction with H2A/H2B – biochemical, FP readout, HTS, primary screen; 320,000 compounds, 0.6% hits; inhibition, % (no concentration beside the values); AID 2629, 2010; Protein LANA1 (Human herpesvirus 8 type P (isolate GK18)), Q9QR71; cell-free LANA-H2A/H2B peptide, fluorescence polarization; in the data active = inhibition mostly above about 10%, no sharp cut-off; inactive = mostly below about 6.7%
# TRPN1 ag = zebrafish TRPN1 channel agonists, primary screen, cell-based, HEK293, calcium fluorescence; activation, % at 3 µM; HEK293 zebrafish TRPN1-YFP, Fluo-8 calcium fluorescence; 100% = response to 87 µM carbachol; transient receptor potential cation channel N1 (TRPN1/NompC), Danio rerio; 220,000 compounds, 0.18% hits;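 active = activation above its plate's cutoff, the mean activation of test wells on that plate plus 3 SD, cut at about 19% in these data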;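 also: 0% = DMSO alone and 100% = 87 µM carbachol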
#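 System: zebrafish TRPN1-YFP in HEK293 cells / Dosing: 3 µM single point / Timing: dye loading 1 h at 37 °C, then 30 min room temperature / Signal: Fluo-8 calcium fluorescence, excitation 470-495 nm, emission 515-575 nm / Read-out basis: percent activation from peak over basal fluorescence ratio, control-normalized / Control set: high carbachol 87 µM, low DMSO alone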
# TAAR1 antagonist = human TAAR1 antagonists, primary screen, Fluo-8 calcium fluorescence, CHO RD-HGA16 cells | 360,000 compounds, 1.5% hits | inhibition, % at 3 µM | antagonist | Trace amine-associated receptor 1 (Homo sapiens), Q96RJ0;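 active = inhibition above a per-plate cutoff, the mean inhibition of test compounds on that plate plus 3 SD, cut at about 49% in these data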;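 also: 0% = DMSO plus EC80 beta-PEA response and 100% = DMSO alone without agonist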
#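 Assay system: CHO-derived RD-HGA16 cells stably expressing human TAAR1 plus Gα16. Timing: 140 s kinetic read after compound, 140 s after agonist. Technique: kinetic Fluo-8 calcium fluorescence measurement. Measure: % inhibition of agonist calcium response.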
# GPR7 antag = GPR7 receptor antagonists, primary screen, cell-based, fluorescence, single concentration. Neuropeptides B/W receptor type 1 (Homo sapiens), P48145. AID 1861, 2009. inhibition, % at 4.4 µM. GPR7-expressing cells, fluorescence antagonist assay. 290,000 compounds, 1.1% hits; in the data active = inhibition above about 16%, passing the limit was not always enough;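 also: cells stimulated with the agonist NPW; 0% = agonist with vehicle and 100% = vehicle without agonist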
# TAAR1 ag = human TAAR1 agonists, primary screen, Fluo-8 calcium fluorescence, CHO RD-HGA16 cells | Trace amine-associated receptor 1 (Homo sapiens), Q96RJ0 | vehicle wells 0%, saturating PEA agonist 100% | activation, % at 3 µM | 360,000 compounds, 0.99% hits;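 active = activation above the mean activation of all test compounds in the run plus 3 SD, cut at about 38% in these data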
#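 test system = CHO RD-HGA16 cells carrying human TAAR1 plus Gα16 | schedule = 17-24 h seeding, 75 min 37 °C dye, 30 min RT | compound dosing = 3 µM single concentration | control set = DMSO and PEA EC100 | replicates = n 1 | signal = Fluo-8 fluorescence, 5 s baseline then 140 s kinetic read | measure = percent activation vs PEA EC100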
# nonsel antag count = nonselective antagonists in TAAR1 counter-screen cells, counter-screen for hTAAR1 antagonist project, cell-based, fluorescence, calcium | shares compounds with TAAR1 antagonist | 2,400 compounds, 77% hits | counterscreen cell line, antagonist mode | inhibition, % at 3 µM | AID 651780, 2012; in the data active = inhibition above about 22%;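 also: CHO-Ga16 host cells stimulated with ATP at an EC80 level; 0% = agonist EC80 plus vehicle and 100% = vehicle without agonist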
# TAAR1 antag conf = human TAAR1 antagonists, retest of hits, confirmation, cell-based, fluorescence; shares compounds with TAAR1 antagonist; TAAR1-expressing cells, fluorescence antagonist read-out; inhibition, % at 3 µM; 2,400 compounds, 40% hits; AID 651785, 2012; in the data active = inhibition above about 49%;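 also: CHO-Ga16 host cells challenged with agonist PEA near its EC80; 0% = agonist at EC80 plus vehicle and 100% = vehicle with no agonist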
# Ga16 ag counter = calcium activation in Ga16-expressing cells, counter-screen for TAAR1 antagonist project, cell-based, fluorescence; AID 651953, 2012; shares compounds with TAAR1 antagonist; 2,400 compounds, 18% hits; agonist counterscreen; activation, % at 3 µM; in the data active = activation above about 12%;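 also: 0% = vehicle wells and 100% = saturating stimulus response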
# TAAR1 ag count = TAAR1 activation by candidate antagonists – cell-based, fluorescence, counter-screen for TAAR1 antagonist project; shares compounds with TAAR1 antagonist; hTAAR1 cell line, agonist mode; activation, % at 3 µM; 2,400 compounds, 2% hits; AID 651955, 2012; in the data active = activation above about 37%;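 also: CHO cells stably expressing TAAR1 with calcium dye readout; 0% = DMSO vehicle and 100% = full agonist response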
# Numbers without * were called inactive; x = no result shown.
SMILES,TRPML3 ag,LANA-H2A inh,TRPN1 ag,TAAR1 antagonist,GPR7 antag,TAAR1 ag,nonsel antag count,TAAR1 antag conf,Ga16 ag counter,TAAR1 ag count
COC(=O)C1=C(C)N(Cc2ccc(Cl)cc2)C(=S)NC1c1ccc(Cl)cc1 (centres undefined),x,x,x,15,x,2,x,x,x,x
CCN(Cc1nc2cc(Cl)ccc2c(=O)[nH]1)C(=O)c1cccc(NC(=O)c2cccs2)c1,x,6,x,34,x,17,x,x,x,x
Oc1ccccc1Nc1nc(NCc2ccco2)c2ccccc2n1,1,3,0,-39,-7,0,x,x,x,x
CCN(CC(=O)Nc1ccc(NC(C)=O)cc1)C(=O)c1oc2c(ccc3ccccc32)c1C,x,-3,x,64*,x,33,39*,61*,18*,28
COCCN1Cc2cc(C(=O)OC)c3c(c2C1=O)c1cc(OC)ccc1n3C(=O)c1ccccc1,x,x,x,74*,x,15,34*,58*,7,8
CC(=O)N1CCN(c2ccc(NCc3ccc(Br)o3)cc2)CC1,x,1,x,9,x,9,x,x,x,x
CCN(CC)S(=O)(=O)c1ccc(Nc2nc3ccccc3n3nnnc23)cc1,0,1,2,49*,0,10,23*,42,10,15
Oc1c(Br)cc(Br)cc1C=NCc1ccc(F)cc1,1,0,2,52*,-7,5,27*,28,1,14
O=C(c1ccc(-c2nc3ccccc3s2)o1)N1CCN(c2ccccc2O)CC1,x,-6,x,64*,-14,6,29*,43,4,3
COc1ccc(S(=O)(=O)Nc2ncccn2)cc1,x,1,x,105*,-4,-3,3,-1,1,1
COc1ccc(CCNc2ncnc3c2nnn3Cc2ccccc2)cc1OC,x,-1,x,-1,-8,10,x,x,x,x
COc1ccc(-c2cn3c(C)c(C(=O)Nc4cccc(NC(C)=O)c4)sc3n2)cc1,2,2,7,50*,-7,15,27*,47,13*,9
Cc1ccc2c(c1)CO[C@]21O[C@H](CCO)C[C@H](O)[C@H]1O,x,x,x,-24,x,5,x,x,x,x
CC(=O)Oc1ccc(C(=O)Nc2cc(NC(=O)c3ccc(OC(C)=O)cc3)cc(C(=O)NC(C)(C)C)c2)cc1,1,-3,1,67*,-6,5,32*,42,5,6
